In ChEMBL document CHEMBL2390928:
Active and inactive are the calls of the source. The rule behind the calls is not given here.

Key:
SK-OV-3 [1] = experiment: Cytotoxicity against human SKOV3 cells assessed as growth inhibition after 48 hrs by SRB assay; format: functional, cell-based; conditions: SK-OV-3, 48 h
SR = experiment: Growth inhibition of human SR cells; format: functional
SW-620 = experiment: Growth inhibition of human SW620 cells; format: functional
HCT-15 = experiment: Growth inhibition of human HCT15 cells; format: functional
[2] = Inhibition of bovine brain tubulin assembly after 20 mins by spectrophotometric analysis; design: species or system Bos taurus
Procedure, shortened: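 Electrophoretically homogeneous bovine brain tubulin is used at 10 µM (1.0 mg/mL) with varying inhibitor concentrations. After 15 min preincubation at 30 °C, 0.4 mM GTP is added.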

Malme-3M = experiment: Growth inhibition of human MALME-3M cells; format: functional
MDA-MB-231 = experiment: Growth inhibition of human MDA-MB-231 cells; format: functional
COLO 205 = experiment: Growth inhibition of human COLO205 cells; format: functional
UACC-62 = experiment: Growth inhibition of human UACC62 cells; format: functional
OVCAR-8 = experiment: Growth inhibition of human OVCAR8 cells; format: functional
786-0 = experiment: Growth inhibition of human 786-0 cells; format: functional
SF-295 = experiment: Growth inhibition of human SF295 cells; format: functional
TK-10 = experiment: Growth inhibition of human TK10 cells; format: functional
SNB-75 = experiment: Growth inhibition of human SNB75 cells; format: functional
HL-60(TB) = experiment: Growth inhibition of human HL-60(TB) cells; format: functional
A549 = experiment: Growth inhibition of human A549 cells; format: functional
SK-MEL-2 = experiment: Growth inhibition of human SK-MEL-2 cells; format: functional
BT-549 = experiment: Growth inhibition of human BT549 cells; format: functional
NCI-H522 = experiment: Growth inhibition of human NCI-H522 cells; format: functional
MDA-MB-435 [3] = experiment: Growth inhibition of human MDA-MB-435 cells; format: functional
NCI-H322M = experiment: Growth inhibition of human NCI-H322M cells; format: functional
SN12C = experiment: Growth inhibition of human SN12C cells; format: functional
Hs-578T = experiment: Growth inhibition of human Hs578T cells; format: functional
[4] = Growth inhibition of human NCI-ADR-RES cells; format: functional
HOP-62 = experiment: Growth inhibition of human HOP62 cells; format: functional
NCI-H226 = experiment: Growth inhibition of human NCI-H226 cells; format: functional
SF-539 = experiment: Growth inhibition of human SF539 cells; format: functional
[5] = Growth inhibition of human HCC2998 cells; format: functional; conditions: HCC 2998
UO-31 = experiment: Growth inhibition of human UO31 cells; format: functional
MDA-MB-435 [6] = experiment: Cytotoxicity against human MDA-MB-435 cells assessed as growth inhibition after 48 hrs by SRB assay; format: functional, cell-based; conditions: MDA-MB-435, 48 h
CCRF-CEM = experiment: Growth inhibition of human CCRF-CEM cells; format: functional
MCF7 = experiment: Growth inhibition of human MCF7 cells; format: functional
MOLT-4 = experiment: Growth inhibition of human MOLT4 cells; format: functional
[7] = Growth inhibition of human EKVX cells; format: functional
PC-3 = experiment: Growth inhibition of human PC3 cells; format: functional
NCI-H23 = experiment: Growth inhibition of human NCI-H23 cells; format: functional
ACHN = experiment: Growth inhibition of human ACHN cells; format: functional
OVCAR-5 = experiment: Growth inhibition of human OVCAR5 cells; format: functional
LOX IMVI = experiment: Growth inhibition of human LOXIMVI cells; format: functional
SK-OV-3 [8] = experiment: Growth inhibition of human SKOV3 cells; format: functional
NCI-H460 = experiment: Growth inhibition of human NCI-H460 cells; format: functional
HeLa [9] = experiment: Cytotoxicity against human HeLa cells assessed as growth inhibition after 48 hrs by SRB assay; format: functional, cell-based
M14 = experiment: Growth inhibition of human M14 cells; format: functional
DU-145 = experiment: Growth inhibition of human DU145 cells; format: functional
HCT-116 = experiment: Growth inhibition of human HCT116 cells; format: functional
OVCAR-3 = experiment: Growth inhibition of human OVCAR3 cells; format: functional
SNB-19 = experiment: Growth inhibition of human SNB19 cells; format: functional
[10] = Induction of interphase microtubule depolymerization in rat A10 cells after 18 to 24 hrs by indirect immunofluorescence assay; format: cell-based
Procedure, shortened: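 Rat aortic smooth muscle A-10 cells are treated for 18 h, fixed in cold methanol, and stained for microtubules with a β-tubulin antibody by indirect immunofluorescence. […] It is computed per experiment over a wide concentration range, from at least 3 independent experiments, and reported as mean ± SD.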

SF-268 = experiment: Growth inhibition of human SF268 cells; format: functional
RPMI-8226 = experiment: Growth inhibition of human RPMI8226 cells; format: functional
K562 = experiment: Growth inhibition of human K562 cells; format: functional
KM12 = experiment: Growth inhibition of human KM12 cells; format: functional
RXF 393 = experiment: Growth inhibition of human RXF393 cells; format: functional
SK-MEL-5 = experiment: Growth inhibition of human SK-MEL-5 cells; format: functional
MDA-MB-435 [11] = experiment: Cell cycle arrest in human MDA-MB-435 cells assessed as increase in accumulation at G2/M phase at 44.1 to 73.5 nM after 18 hrs by FACS flow cytometric analysis; format: functional, cell-based
Procedure, shortened: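 Cells harvested, stained with Krishan's reagent (propidium iodide), analysed by flow cytometry; propidium iodide intensity plotted against event count to give cell cycle distribution.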

SK-MEL-28 = experiment: Growth inhibition of human SK-MEL-28 cells; format: functional
U-251 = experiment: Growth inhibition of human U251 cells; format: functional
MDA-MB-468 = experiment: Growth inhibition of human MDA-MB-468 cells; format: functional
Bos taurus = species: Bos taurus; experiment: Displacement of [3H]-colchicine from bovine brain tubulin at 5 uM after 10 mins relative to control
Procedure, shortened: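 Electrophoretically homogeneous bovine brain tubulin, 1.0 µM, incubated 10 min at 37 °C with 5.0 µM [3H]colchicine and 5.0 µM inhibitor; colchicine binding inhibition expressed as percent ± SD.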

A498 = experiment: Growth inhibition of human A498 cells; format: functional
HT-29 = experiment: Growth inhibition of human HT-29 cells; format: functional
OVCAR-4 = experiment: Growth inhibition of human OVCAR4 cells; format: functional
HOP-92 = experiment: Growth inhibition of human HOP92 cells; format: functional
HeLa [12] = experiment: Resistance ratio of IC50 for human HeLa cells expressing beta-3 tubulin to IC50 for human HeLa cells; format: functional
Procedure, shortened: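 HeLa WT βIII cells are HeLa cells transfected with the βIII-tubulin gene. IC50 in this line and in parental HeLa is taken from the sulforhodamine B assay (3–5 independent experiments). Rr is the βIII-line IC50 divided by the parental HeLa IC50.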

[13] = Ratio of EC50 for induction of microtubule depolymerization in rat A10 cells to IC50 for human MDA-MB-435 cells
Procedure, shortened: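 This ratio divides the A-10 EC50 by the MDA-MB-435 melanoma IC50. […] The IC50 is from the sulforhodamine B proliferation assay, 3–5 independent experiments.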

SK-OV-3 [14] = experiment: Resistance ratio of IC50 for human SKOV3 cells expressing MDR1 to IC50 for human SKOV3 cells; format: functional
Procedure, shortened: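 Relative resistance (Rr) is the IC50 in Pgp-expressing SK-OV-3 MDR-1-6/6 cells divided by the IC50 in parental SK-OV-3 cells.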

CC(=O)O[C@H]1C(=O)[C@@]2(C)[C@H]([C@H](OC(=O)c3ccccc3)[C@]3(O)C[C@H](OC(=O)[C@H](O)[C@@H](NC(=O)c4ccccc4)c4ccccc4)C(C)=C1C3(C)C)[C@]1(OC(C)=O)CO[C@@H]1C[C@@H]2O [PACLITAXEL]
IC50 (SK-OV-3 [1]): 4.4 nM

COc1ccc(N(C)c2nc(N)nc3[nH]c4ccccc4c23)cc1
GI50 (SR): < 10 nM
GI50 (SW-620): 19 nM
GI50 (HCT-15): 26.1 nM
IC50 [2]: 1400 nM
GI50 (Malme-3M): 304 nM
GI50 (MDA-MB-231): 64.6 nM
GI50 (COLO 205): 25.8 nM
GI50 (UACC-62): 27 nM
GI50 (OVCAR-8): 42.3 nM
GI50 (786-0): 49 nM
GI50 (SF-295): 26 nM
GI50 (TK-10): 56.2 nM
GI50 (SNB-75): 12.7 nM
GI50 (HL-60(TB)): 32.2 nM
GI50 (A549): 36.4 nM
GI50 (SK-MEL-2): 19.7 nM
GI50 (BT-549): 94.5 nM
GI50 (NCI-H522): < 10 nM
GI50 (MDA-MB-435 [3]): < 10 nM
GI50 (NCI-H322M): 64.2 nM
GI50 (SN12C): 80.1 nM
GI50 (Hs-578T): 11.5 nM
GI50 [4]: 11.5 nM
GI50 (HOP-62): 40 nM
GI50 (NCI-H226): 133 nM
GI50 (SF-539): 24.2 nM
GI50 [5]: 23.6 nM
GI50 (UO-31): 53.7 nM
IC50 (MDA-MB-435 [6]): 14.7 nM
GI50 (CCRF-CEM): 41.1 nM
GI50 (MCF7): 16.4 nM
GI50 (MOLT-4): 47.7 nM
GI50 [7]: 16.7 nM
GI50 (PC-3): 44.3 nM
GI50 (NCI-H23): 31.8 nM
GI50 (ACHN): 89.6 nM
GI50 (OVCAR-5): 51.2 nM
GI50 (LOX IMVI): 68.4 nM
GI50 (SK-OV-3 [8]): 29.9 nM
GI50 (NCI-H460): 30 nM
IC50 (HeLa [9]): 21.3 nM
GI50 (M14): 16.6 nM
GI50 (DU-145): 31.4 nM
GI50 (HCT-116): 29.8 nM
GI50 (OVCAR-3): 12.9 nM
GI50 (SNB-19): 50.9 nM
EC50 [10]: 105 nM
GI50 (SF-268): 37.7 nM
GI50 (RPMI-8226): 41.1 nM
IC50 (SK-OV-3 [1]): 27.6 nM
GI50 (K562): < 10 nM
GI50 (KM12): 13.2 nM
GI50 (RXF 393): 16.9 nM
GI50 (SK-MEL-5): 32.3 nM
Activity (MDA-MB-435 [11]): Active
GI50 (SK-MEL-28): < 10 nM
GI50 (U-251): 37.3 nM
GI50 (MDA-MB-468): 26.9 nM
inhibition (Bos taurus): 84%
GI50 (A498): 15.8 nM
GI50 (HT-29): 31 nM
GI50 (OVCAR-4): 52.7 nM
GI50 (HOP-92): 242 nM

CCN(c1ccc(OC)cc1)c1nc(N)nc2[nH]c3ccccc3c12
IC50 [2]: 1700 nM
Ratio IC50 (HeLa [12]): 1.4
IC50 (MDA-MB-435 [6]): 23.5 nM
IC50 (HeLa [9]): 32.8 nM
Ratio [13]: 8.4
EC50 [10]: 198 nM
Ratio IC50 (SK-OV-3 [14]): 1.4
IC50 (SK-OV-3 [1]): 53 nM
inhibition (Bos taurus): 76%
